Measurements published in ChEMBL document CHEMBL4680101, “Discovery and Optimization of Allosteric Inhibitors of Mutant Isocitrate Dehydrogenase 1 (R132H IDH1) Displaying Activity in Human Acute Myeloid Leukemia Cells” (J Med Chem, 2016).
Where “and” joins values, the source holds several entries; their conditions need not be identical. Equal values may be shown once. One block for each compound: values may come before it. Calls of active or inactive are those of the source. No cut-off for these calls is given here.

How the values were obtained:
[1] = biological target: Isocitrate dehydrogenase [NADP] cytoplasmic (Homo sapiens, UniProt O75874, R132C); assay: Inhibition of IDH1 R132C mutant (unknown origin) using alpha-ketoglutarate and NADPH incubated for 30 mins by fluorescence based assay
Chain of Isocitrate dehydrogenase [NADP] cytoplasmic (Homo sapiens, UniProt O75874, R132C) (O75874 2-414 R132C limits assumed): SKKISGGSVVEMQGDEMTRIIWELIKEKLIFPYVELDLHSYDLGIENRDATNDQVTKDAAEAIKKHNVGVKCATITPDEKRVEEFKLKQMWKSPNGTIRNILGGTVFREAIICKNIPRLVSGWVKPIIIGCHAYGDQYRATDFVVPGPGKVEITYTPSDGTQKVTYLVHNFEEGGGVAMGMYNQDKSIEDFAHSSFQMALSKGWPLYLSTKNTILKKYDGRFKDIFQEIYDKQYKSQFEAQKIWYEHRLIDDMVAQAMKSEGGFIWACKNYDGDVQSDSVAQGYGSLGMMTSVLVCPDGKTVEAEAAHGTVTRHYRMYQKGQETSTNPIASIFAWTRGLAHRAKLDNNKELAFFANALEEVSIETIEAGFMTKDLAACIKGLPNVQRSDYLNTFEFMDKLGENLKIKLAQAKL
Summary of the method: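 IDH1 R132C (100 nM) in 20 mM Tris pH 7.5, 10 mM MgCl2, 150 mM NaCl, 0.03% BSA with 0.5 mM α-ketoglutarate and 50 µM NADPH. Reaction 30 min at 26 °C. NADPH consumption read via diaphorase/resazurin coupling, resorufin fluorescence Ex544/Em590.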

[2] = biological target: 11-beta-hydroxysteroid dehydrogenase 1 (Homo sapiens, UniProt P28845); assay: Inhibition of active recombinant human N-terminal His-tagged 11-betaHSD1 expressed in Escherichia coli using cortisone, NADPH and glucose-6-phosphate incubated for 2 hrs by glucose-6-phosphate dehydrogenase based coupled HTRF immuno-competitive assay
Chain of 11-beta-hydroxysteroid dehydrogenase 1 (P28845 whole entry): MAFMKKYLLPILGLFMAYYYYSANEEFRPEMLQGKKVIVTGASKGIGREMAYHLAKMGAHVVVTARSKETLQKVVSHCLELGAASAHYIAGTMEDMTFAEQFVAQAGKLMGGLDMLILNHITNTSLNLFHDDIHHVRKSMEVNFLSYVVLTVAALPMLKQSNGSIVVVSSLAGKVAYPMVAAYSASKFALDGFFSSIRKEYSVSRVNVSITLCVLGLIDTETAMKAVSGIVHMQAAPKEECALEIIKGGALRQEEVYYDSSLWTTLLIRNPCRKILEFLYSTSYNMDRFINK
Summary of the method: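 Coupled HTRF immuno-competitive assay: 11β-HSD1 (1.5 µg/ml) in 100 mM potassium phosphate pH 7.6 with 160 nM cortisone, 1 mM EDTA, 1 mM glucose-6-phosphate and 12.5 µg/ml G6PD, started with 0.1 mM NADPH. Reaction 30 min at 37 °C, stopped with glycyrrhetinic acid in cortisol-d2, then anti-cortisol cryptate for 2 h at room temperature. TR-FRET read-out.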

[3] = biological target: T1, Isocitrate dehydrogenase [NADP] cytoplasmic (Homo sapiens, UniProt O75874, R132H); assay: Allosteric inhibition of IDH1 R132H mutant (unknown origin) expressed in HEK293T cells assessed as reduction in 2-HG production incubated for 48 hrs by LC-MS/MS analysis; format: cell-based
Summary of the method: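 HEK293T cells reverse-transfected with pcDNA3.1 IDH1 R132H (Lipofectamine 2000), 6 h at 37 °C in 1% FBS plating medium, then assay medium. Compound added in DMSO (0.15% final), 48 h at 37 °C. Medium 2-HG quantified by HILIC LC-MS/MS with D3-2-HG internal standard, normalised to Hoechst nuclear count. Mean of two biological replicates.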
Target sequence in this assay (O75874 2-414 R132H limits assumed): as the sequence (O75874 2-414 R132C limits assumed) above, with C131H counted along it

HeLa = assay: Cytotoxicity in human HeLa cells; format: cell-based
[4] = tested on: Isocitrate dehydrogenase [NADP] cytoplasmic (Homo sapiens), O75874 [R132H]; assay: (§1) Allosteric inhibition of Myc-tagged IDH1 R132H mutant (unknown origin) expressed in human THP-1 cells assessed as inhibition of 2-HG production incubated for 5 days in presence of doxycycline by LC-MS/MS analysis; format: cell-based; conditions: filed as negative allosteric modulator, time 5.0 day
Chain of Isocitrate dehydrogenase [NADP] cytoplasmic (Homo sapiens), O75874 [R132H] (O75874 whole entry R132H): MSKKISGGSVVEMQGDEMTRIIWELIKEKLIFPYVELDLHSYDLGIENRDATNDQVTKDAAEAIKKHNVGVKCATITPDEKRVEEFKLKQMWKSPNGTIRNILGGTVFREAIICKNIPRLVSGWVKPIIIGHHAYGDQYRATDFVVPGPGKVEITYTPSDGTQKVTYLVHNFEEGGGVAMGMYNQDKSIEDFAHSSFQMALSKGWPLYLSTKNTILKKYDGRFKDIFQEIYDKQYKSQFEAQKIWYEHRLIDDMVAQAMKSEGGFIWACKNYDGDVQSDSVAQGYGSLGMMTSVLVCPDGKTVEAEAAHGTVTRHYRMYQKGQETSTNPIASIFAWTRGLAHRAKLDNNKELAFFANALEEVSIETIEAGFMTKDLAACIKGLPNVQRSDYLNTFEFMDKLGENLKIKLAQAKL
Summary of the method: (§2)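 THP1 cells carrying doxycycline-inducible Myc-tagged IDH1 R132H (lentiviral, blasticidin-selected) cultured 5 days with doxycycline and compound. 2-HG measured by HILIC LC-MS/MS after solid-phase extraction, D3-2-HG internal standard, against a medium-spiked standard curve. Mean of two biological replicates.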

[5] = biological target: T1, Isocitrate dehydrogenase [NADP] cytoplasmic; assay: as §1; format: cell-based; summary of the method: as §2
Target sequence in this assay (O75874 whole entry R132H): as above

[6] = tested on: Isocitrate dehydrogenase [NADP] cytoplasmic (Homo sapiens), O75874 [R132H]; assay: Allosteric inhibition of Myc-tagged IDH1 R132H mutant (unknown origin) expressed in human THP-1 cells assessed as inhibition of 2-HG production at >=10 uM incubated for 5 days in presence of doxycycline by LC-MS/MS analysis; format: cell-based; conditions: filed as negative allosteric modulator, dose microM >=10, time 5.0 day; summary of the method: as §2
THP-1 = assay: Effect on cell proliferation in human THP-1 cells; format: ADME, cell-based
[7] = Effect on cell differentiation in human THP-1 cells; format: ADME, cell-based
Leukemic blast cell [8] = assay: Induction of myeloid differentiation in human primary AML blast cells from patient with IDH1 R132H mutation assessed as up-regulation of CD11b at 1 times to 8 times IC50 incubated for 14 days by flow cytometry; format: functional, tissue-based; conditions: time 14.0 day
Summary of the method: (§3)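 Primary AML cells (≥80% blasts), 2 x 10^4 per condition in methylcellulose with cytokines (IL-3, IL-6, IL-11, FLT3L, SCF, TPO, G-CSF, EPO). Compound at 1x, 4x, 8x cellular IC50 or DMSO (1:1000), 14 days at 37 °C. Recovered cells stained for CD11b, CD15 and CD117, ≥30 min at 4 °C, read by flow cytometry.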

Leukemic blast cell [9] = assay: Induction of myeloid differentiation in human primary AML blast cells from patient with IDH1 R132H mutation assessed as up-regulation of CD15 at 1 times to 8 times IC50 incubated for 14 days by flow cytometry; format: functional, tissue-based; conditions: time 14.0 day; summary of the method: as §3
Leukemic blast cell [10] = assay: Induction of myeloid differentiation in human primary AML blast cells from patient with IDH1 R132H mutation assessed as down-regulation of CD117 at 1 times to 8 times IC50 incubated for 14 days by flow cytometry; format: functional, tissue-based; conditions: time 14.0 day; summary of the method: as §3
Leukemic blast cell [11] = assay: Induction of myeloid differentiation in human primary AML blast cells from patient with IDH1 R132H mutation assessed as induction of mature cellular morphology at 1 times to 8 times IC50 incubated for 14 days by cytospin based analysis; format: functional, tissue-based; conditions: time 14.0 day
Summary of the method: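 Primary IDH1 R132H AML cells in cytokine-supplemented methylcellulose with compound or DMSO vehicle for 14 days. Cells recovered by dilution in PBS and centrifugation, then examined on cytospin preparations for morphology.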

Leukemic blast cell [12] = assay: Induction of myeloid differentiation in human primary AML blast cells from patient with IDH1 R132H mutation assessed as increase in clonogenic activity at 1 times to 8 times IC50 incubated for 14 days by cytospin based analysis; format: functional, tissue-based; conditions: time 14.0 day
Summary of the method: (§4)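 Primary AML cells (≥80% blasts) seeded at 2 x 10^4 per condition in cytokine-supplemented methylcellulose with compound or DMSO vehicle (1:1000), 37 °C, 5% CO2. Colonies scored and counted after 14 days, expressed relative to vehicle control. Three independent experiments, mean ± standard error.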

Leukemic blast cell [13] = assay: Induction of myeloid differentiation in human primary AML blast cells from patient with wild type IDH1 assessed as increase in clonogenic activity at 1 times to 8 times IC50 incubated for 14 days by cytospin based analysis; format: functional, tissue-based; conditions: time 14.0 day; summary of the method: as §4
Leukemic blast cell [14] = assay: Induction of myeloid differentiation in human primary AML blast cells from patient with wild type IDH1 assessed as up-regulation of CD11b at 1 times to 8 times IC50 incubated for 14 days by flow cytometry; format: functional, tissue-based; conditions: time 14.0 day; summary of the method: as §3
Leukemic blast cell [15] = assay: Induction of myeloid differentiation in human primary AML blast cells from patient with wild type IDH1 assessed as up-regulation of CD15 at 1 times to 8 times IC50 incubated for 14 days by flow cytometry; format: functional, tissue-based; conditions: time 14.0 day; summary of the method: as §3
Leukemic blast cell [16] = assay: Induction of myeloid differentiation in human primary AML blast cells from patient with wild type IDH1 assessed as down-regulation of CD117 at 1 times to 8 times IC50 incubated for 14 days by flow cytometry; format: functional, tissue-based; conditions: time 14.0 day; summary of the method: as §3
[17] = biological target: T2, Isocitrate dehydrogenase [NADP] cytoplasmic (Homo sapiens, UniProt O75874); assay: Inhibition of wild type IDH1 (unknown origin) using isocitrate and NADP incubated for 30 mins by fluorescence based assay
T2 sequence (O75874 whole entry): as the sequence (O75874 whole entry R132H) above, with H132R counted along it

[18] = biological target: T3, Isocitrate dehydrogenase [NADP], mitochondrial (Homo sapiens, UniProt P48735); assay: Inhibition of wild type IDH2 (unknown origin) using isocitrate and NADP incubated for 60 mins by fluorescence based assay
T3 sequence (P48735 whole entry): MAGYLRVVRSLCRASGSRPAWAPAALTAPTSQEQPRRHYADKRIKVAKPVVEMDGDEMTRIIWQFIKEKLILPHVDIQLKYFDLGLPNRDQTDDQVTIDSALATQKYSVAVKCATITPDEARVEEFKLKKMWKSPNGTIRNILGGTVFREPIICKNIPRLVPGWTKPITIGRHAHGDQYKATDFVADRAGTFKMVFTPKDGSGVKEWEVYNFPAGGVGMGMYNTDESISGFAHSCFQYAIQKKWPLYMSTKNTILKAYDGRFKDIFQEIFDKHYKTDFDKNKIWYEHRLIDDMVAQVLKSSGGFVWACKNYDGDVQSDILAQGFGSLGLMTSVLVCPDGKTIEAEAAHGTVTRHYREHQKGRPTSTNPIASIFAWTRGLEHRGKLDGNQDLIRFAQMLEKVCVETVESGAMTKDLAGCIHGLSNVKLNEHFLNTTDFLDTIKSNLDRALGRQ

[19] = biological target: Glucose-6-phosphate 1-dehydrogenase (Homo sapiens, UniProt P11413); assay: Inhibition of wild type G6PD (unknown origin) using glucose-6-phosphate and NADP incubated for 30 mins by fluorescence based assay
Chain of Glucose-6-phosphate 1-dehydrogenase (P11413 whole entry): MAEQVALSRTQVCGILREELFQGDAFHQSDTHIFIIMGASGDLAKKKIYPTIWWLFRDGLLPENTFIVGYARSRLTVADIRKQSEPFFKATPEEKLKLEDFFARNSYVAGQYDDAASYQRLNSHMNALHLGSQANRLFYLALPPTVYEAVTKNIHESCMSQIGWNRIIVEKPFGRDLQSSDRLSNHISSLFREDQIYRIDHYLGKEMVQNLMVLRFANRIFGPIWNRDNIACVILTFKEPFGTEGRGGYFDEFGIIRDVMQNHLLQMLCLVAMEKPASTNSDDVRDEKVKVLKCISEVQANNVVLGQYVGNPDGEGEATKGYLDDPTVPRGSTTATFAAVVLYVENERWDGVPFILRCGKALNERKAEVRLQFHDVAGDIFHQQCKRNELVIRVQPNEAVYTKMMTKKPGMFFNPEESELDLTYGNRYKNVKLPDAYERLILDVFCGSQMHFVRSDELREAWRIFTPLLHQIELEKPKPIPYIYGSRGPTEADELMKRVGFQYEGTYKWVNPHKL

[20] = biological target: T1, Isocitrate dehydrogenase [NADP] cytoplasmic; assay: Inhibition of IDH1 R132H mutant (unknown origin) using alpha-ketoglutarate and NADPH incubated for 60 mins by fluorescence based assay
Target sequence in this assay (O75874 2-414 R132H limits assumed): as the sequence (O75874 2-414 R132C limits assumed) above, with C131H counted along it

[21] = biological target: T2, Isocitrate dehydrogenase [NADP] cytoplasmic; assay: Inhibition of wild type IDH1 (unknown origin) using alpha-ketoglutarate and NADPH incubated for 30 mins by fluorescence based assay

SMILES: COc1nc(N2CCC[C@@H](CC(=O)O)C2)ccc1C(=O)NC1CCCCC1
IC50 [3]: > 30 µM
IC50 (HeLa): > 30 µM
IC50 [20]: > 50 µM

SMILES: O=C(NC1C2CC3CC1CC(O)(C3)C2)c1ccc(N2C[C@@H]3[C@H](C2)[C@H]3C(=O)O)nc1SC1CCCC1 (stereo partly drawn)
inhibition [21]: inactive
IC50 [20]: 3 µM and 1.6 µM

SMILES: CC(C)CCSc1nc(N2C[C@@H]3[C@H](C2)[C@H]3C(=O)O)ccc1C(=O)NC1C2CC3CC1CC(O)(C3)C2 (stereo partly drawn)
inhibition [21]: inactive
IC50 [20]: 1.63 µM and 1.4 µM

SMILES: CC(C)CCOc1nc(N2C[C@@H]3[C@H](C2)[C@H]3C(=O)O)ccc1C(=O)NC1CCCCC1
IC50 [20]: 7.9 µM

SMILES: O=C(O)C[C@@H]1CCCN(c2ccc(C(=O)NC3CCCCC3)c(OCC3CCCCC3)n2)C1
IC50 [20]: 9.7 µM

SMILES: O=C(O)C[C@@H]1CCCN(c2ccc(C(=O)NC3CCCCC3)c(OCC3CCC3)n2)C1
IC50 [20]: 20 µM

SMILES: CC(C)CCOc1nc(N2C[C@@H]3[C@H](C2)[C@H]3C(=O)O)ccc1C(=O)NC1CC2CCC1C2 (stereo partly drawn)
IC50 [20]: 14 µM

SMILES: CC(C)CCOc1nc(N2C[C@@H]3[C@H](C2)[C@H]3C(=O)O)ccc1C(=O)N(C)Cc1ccccc1
IC50 [20]: 7.4 µM

SMILES: CC(C)CCOc1nc(N2C[C@@H]3[C@H](C2)[C@H]3C(=O)O)ccc1C(=O)NCc1cccc(O)c1
IC50 [20]: 6.3 µM

SMILES: CC(C)CCNc1nc(N2CCC[C@@H](CC(=O)O)C2)ccc1C(=O)NC1CCCCC1
IC50 [20]: > 50 µM

SMILES: CCCC(C)Oc1nc(N2CCC[C@@H](CC(=O)O)C2)ccc1C(=O)NC1CCCCC1 (stereo partly drawn)
IC50 [20]: 12 µM

SMILES: CC(C)CC(C)Oc1nc(N2CCC[C@@H](CC(=O)O)C2)ccc1C(=O)NC1CCCCC1 (stereo partly drawn)
IC50 [20]: 12 µM

Continued, in another order:

IC50 [1]: 0.47 µM
IC50 [2]: 0.009 µM
IC50 [3]: 2.3 µM
inhibition [4]: Dose-dependent effect
IC50 [5]: 1.9 µM
inhibition [6]: 100%
IC50 [17]: > 50 µM
IC50 [18]: > 50 µM
IC50 [19]: > 50 µM
IC50 [20]: 0.27 µM
SMILES: CC(C)CCOc1nc(N2C[C@@H]3[C@H](C2)[C@H]3C(=O)O)ccc1C(=O)NC1C2CC3CC1CC(O)(C3)C2 (stereo partly drawn)
IC50 (HeLa): > 30 µM
Activity (THP-1): Non-Toxic
Activity [7]: Non-Toxic
Activity (Leukemic blast cell [8]): Active
Activity (Leukemic blast cell [9]): Active
Activity (Leukemic blast cell [10]): Active
Activity (Leukemic blast cell [11]): Active
Activity (Leukemic blast cell [12]): Active
Activity (Leukemic blast cell [13]): inactive
Activity (Leukemic blast cell [14]): inactive
Activity (Leukemic blast cell [15]): inactive
Activity (Leukemic blast cell [16]): inactive

IC50 [3]: 8.5 µM
IC50 [20]: 1.3 µM
SMILES: CC(C)CCOc1nc(N2CCC[C@@H](CC(=O)O)C2)ccc1C(=O)NC1C2CC3CC1CC(O)(C3)C2 (stereo partly drawn)
IC50 (HeLa): > 30 µM

inhibition [21]: inactive
IC50 [20]: 2.3 µM and 2.2 µM
SMILES: O=C(O)C[C@H]1CCN(c2ccc(C(=O)NC3C4CC5CC3CC(O)(C5)C4)c(SC3CCCCC3)n2)C1 (stereo partly drawn)

IC50 [20]: 8.8 µM
SMILES: O=C(O)C[C@@H]1CCCN(c2ccc(C(=O)NC3CCCCC3)c(OCc3ccc(F)cc3)n2)C1

IC50 [20]: 38 µM
SMILES: Cc1cc(Cl)ccc1COc1nc(N2CCC[C@@H](CC(=O)O)C2)ccc1C(=O)NC1CCCCC1

IC50 [20]: 11 µM
SMILES: C[C@H](Oc1nc(N2CCC[C@@H](CC(=O)O)C2)ccc1C(=O)NC1CCCCC1)c1ccccc1

IC50 [20]: 8.6 µM
SMILES: O=C(O)C[C@@H]1CCCN(c2ccc(C(=O)NC3CCCCC3)c(OCc3ccccc3)n2)C1

IC50 [3]: 16 µM
IC50 [20]: 5.6 µM
SMILES: O=C(O)C[C@@H]1CCCN(c2ccc(C(=O)NC3CCCCC3)c(OCc3ccccc3F)n2)C1
IC50 (HeLa): > 30 µM

IC50 [20]: 0.69 µM
SMILES: Cc1ccccc1COc1nc(N2CCC[C@@H](CC(=O)O)C2)ccc1C(=O)NC1C2CC3CC1CC(O)(C3)C2 (stereo partly drawn)

inhibition [21]: inactive
IC50 [20]: 10.1 µM and 7.6 µM
SMILES: CC(C)CCSc1nc(N2CCC[C@@H](CC(=O)O)C2)ccc1C(=O)NC1C2CC3CC1CC(O)(C3)C2 (stereo partly drawn)
